Experimental data pooled from the literature.
Each line is one published result; the experiments were not run side by side.
Target: Tyrosine-protein kinase SYK (SYK, Homo sapiens, UniProt P43405)

Compound	test	setting	quantity	result
Cn1cc(-c2cc(F)cc(N3CCn4c(cc5c4CCCC5)C3=O)c2CO)cc(Nc2ccc(N3CCN(C4COC4)CC3)cn2)c1=O	enzyme activity, inhibitor	0.1 µM	inhibition	12%
Cc1nn(C)cc1-c1nc2c(N3CCN(Cc4ccc(Cl)cc4)CC3)c(Cl)cnc2[nH]1	binding, competition with immobilised ligand	1 µM	remaining binding	100%
N#CC1(c2ccccn2)CCN(Cc2cc(C(=O)O)c(=O)n3ccccc23)CC1	cell-free assay, competition with immobilised ligand	1 µM	remaining binding	92%
O=c1[nH]c2ccccc2n1C1CCN(Cc2ccc(-c3[nH]c4cc5ncnc5cc4nc3-c3ccccc3)cc2)CC1	cell-free assay	0.5 µM	remaining signal	97.9%
Nc1ncc(-c2nc(N3CCOCC3)nc(N3CCOCC3)n2)c(C(F)F)n1	binding, competition with immobilised ligand	10 µM	remaining binding	61%
COc1ncccc1-c1cnn2ccc(N3CCN(C(=O)OC(C)C)CC3)nc12	binding, competition with immobilised ligand	1 µM	remaining binding	100%
Cn1cncc1[C@@](O)(COc1ccc(C#N)cc1-c1ccc(OC(F)(F)F)cc1)c1ccc(C#N)cc1	cell-free assay, competition with immobilised ligand	1 µM	remaining binding	100%
C#Cc1n[nH]c2c(-c3cn([C@@H](C)c4ccccn4)c(=O)[nH]c3=O)cc(F)cc12	enzyme activity, inhibitor	0.1 µM	inhibition	3.3%
Cn1cc(-c2cccc(N3CCc4c(sc5c4CC(C)(C)C5)C3=O)c2CO)cc(Nc2ccncn2)c1=O	enzyme activity, inhibitor	1 µM	inhibition	0%
